According to the RNAGym collection of RNA variant scans (doi:10.1038/nmeth.2970):

B1: NELF-E aptamer (parent)
chain: CCCAACGACUGCCGAGCGAGAUUACGCUUGAGCGCCCCACUGAGGAUGCCCACGGGCGAUUGGGGCACGG

Variants of: B1
Assay: HiTS-RAP
Settings: with NELF-E (Drosophila)
How it was run: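 Kd came from weighted Hill fits to the first binding curve, with intensities normalised to sequencing intensity and averaged per sequence, keeping only fits whose variance was below 1,000,000. That curve was imaged on an Illumina GAIIx flowcell, where sequenced aptamer DNA templates with a T7 promoter and ter site had been transcribed in situ by T7 RNA polymerase and halted by GST-Tus (30 minutes, 37°C). Before each image, clusters equilibrated for 30 minutes at room temperature with NELF-E-mOrange at 0.064 to 1000 nM in HEPES binding buffer.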

Row | Variant | Kd [nM]
1 | U29G C33G | 6.45
2 | U10G C35A | 7.32
3 | A8G C13G | 5.95
4 | A8G C13U | 4.41
5 | U10G C13U | 4.7
6 | C13G U41A | 83.4
7 | C13G U41G | 5.26
8 | U22G G44U | 17.2
9 | C6G C66U | 5.41
10 | U23G G64U | 6.13
11 | C9G G30U | 6.64
12 | C12U U22G | 5.99
13 | A5G U10G | 5.47
14 | G65U C66G | 4.98
15 | C6G G62A | 21.9
16 | U29A A39U | 20.9
17 | U41G | 5.16
18 | C9G A31G | 8.03
19 | U29G C40G | 5.85
20 | A24G A46U | 58.5
21 | A15U G34A | 11.8
22 | C13G G20A | 7.5
23 | A5G U28G | 7.79
24 | U22G C36A | 10.1

Row | Variant | Kd [nM]
25 | G7U C35A | 8.62
26 | C17A U23G | 5.06
27 | U22G A31U | 5.65
28 | A5U U47A | 10.5
29 | A5U A19U | 6
30 | C13G C37U | 10.3
31 | G14A A67G | 5.51
32 | A4G C37U | 13.2
33 | C6G U60C | 10.3
34 | A5G G11A | 6.61
35 | G14C | 5.95
36 | A15U U41C | 82.7
37 | G11U C27U | 4.86
38 | C12G G56U | 6.08
39 | C53U | 3.8
40 | C13G G26U | 5.51
41 | A4G U47A | 12.3
42 | C12G U23C | 3.97
43 | C6U A15U | 6.25
44 | A39G U41G | 6.74
45 | U22G G32U | 4.59
46 | U22G G32A | 4.39
47 | G26A A67G | 4.9
48 | G7U U23C | 4.06

Row | Variant | Kd [nM]
49 | G14U A19G | 6.25
50 | G7U G62U | 7.8
51 | G7U G62A | 25.2
52 | C12G C17U | 7.01
53 | C9G C51A | 8.9
54 | A15C | 4
55 | G11U G26A | 5.08
56 | A67C | 4.99
57 | G11A A24G | 5.78
58 | C6G G65A | 4.46
59 | G20U U23G | 6.37
60 | U10G C12G | 5.4
61 | U10G C12A | 5.88
62 | G11U A24G | 5.82
63 | U10A G26A | 5.22
64 | C17U A43G | 20.5
65 | A5G G34A | 5.89
66 | C13G U23A | 5.32
67 | G11A G14U | 6.48
68 | A4U U41C | 66
69 | G7U A43G | 58
70 | C13G G64A | 6.69
71 | C17G G55A | 7.03
72 | C6U C17G | 6.11

Row | Variant | Kd [nM]
73 | G14A A31G | 5.95
74 | G54A A59G | 73.6
75 | A24U U29G | 6.22
76 | C13G G14C | 7.7
77 | A19G C33U | 7.36
78 | G34A A67U | 16.8
79 | C68G | 4.57
80 | A24G U28G | 8.97
81 | U10G U23G | 5.1
82 | U10G U23A | 5.14
83 | U23G U47A | 13.5
84 | C13G C17U | 5.43
85 | C27U | 4.14
86 | U41G G64U | 5.28
87 | U10G C40U | 63.9
88 | A4U U61C | 74.2
89 | U23G C51U | 7.2
90 | C9U G11U | 5.56
91 | U29C A67U | 5.08
92 | A4U G20U | 6.62
93 | A15U U29A | 5.96
94 | G26C | 13.8
95 | U10G G56U | 5.31
96 | G48C | 85.4

Row | Variant | Kd [nM]
97 | A19G G20A | 6.4
98 | A4G G54U | 6.61
99 | A8U A21U | 7.37
100 | A4G C66G | 5.69
101 | U22G G56A | 8.77
102 | G11U C17G | 5.84
103 | A15U U60C | 10.7
104 | C6G C37A | 18.7
105 | C9G U10A | 6.51
106 | C9G U10C | 5.98
107 | A5G A31G | 7.69
108 | U10G G18A | 5.37
109 | U10G A39C | 19.7
110 | C6G G56U | 4.89
111 | C13G A19G | 5.43
112 | A8U G18U | 5.91
113 | A24G G56U | 8.45
114 | U10G G14U | 5.99
115 | U10G G14C | 6.25
116 | U41G U61A | 34.9
117 | G14U C37U | 21.2
118 | G45U A46G | 5.32
119 | G14U G20U | 6.93
120 | A21U U41G | 5.38

Row | Variant | Kd [nM]
121 | G11U G32A | 6.15
122 | C9G G11U | 6
123 | A5U C17U | 6.66
124 | G11A G18A | 7.8
125 | U10G G62U | 6.99
126 | U10G G62A | 16.9
127 | C17G C50U | 15.9
128 | C6G A52U | 16.1
129 | C6G A52G | 4.45
130 | C9G U23G | 5.35
131 | U23C U29G | 4.34
132 | G11A C17G | 6.96
133 | U10C C12G | 5.94
134 | U29G A67G | 5.86
135 | A4U U28A | 5.47
136 | A8U C12U | 5.4
137 | G16A G20U | 7.98
138 | U10C G16U | 5.14
139 | A4U A52U | 20.1
140 | C17G C40G | 5.54
141 | C6U A21G | 7.12
142 | U10G G42U | 23.2
143 | U10G G42A | 42.8
144 | A24G G34A | 8.56

Row | Variant | Kd [nM]
145 | G16U U61A | 33.3
146 | A5G C17U | 6.29
147 | C9G U60C | 11.4
148 | C9G U60G | 6.72
149 | U10G U41G | 5.17
150 | A24G G32A | 5.64
151 | A4C G14U | 7.54
152 | C13U G20U | 7.13
153 | A4G G64A | 8.61
154 | A15U C57U | 14.3
155 | C12U | 4.54
156 | G65C | 14
157 | C13G C51U | 6.36
158 | G11A U41A | 77
159 | A4G U22G | 5.51
160 | G18U A19G | 6.31
161 | C17G U29C | 4.96
162 | C6G C27U | 5.23
163 | A4G C50G | 10.4
164 | U22G C40U | 82.8
165 | A4G A24U | 6.89
166 | C9G A59U | 30.4
167 | C13G G32A | 4.64
